Assay results collected from several papers.
Compare with care: the assays were run in different laboratories. pIC50: −log10 of the molar value.
rep main protease: Replicase polyprotein 1ab, main protease (rep, Severe acute respiratory syndrome coronavirus 2, UniProt P0DTD1)
rep methyltransferase: Replicase polyprotein 1ab, methyltransferase (rep, Severe acute respiratory syndrome coronavirus 2, UniProt P0DTD1)

SMILES | target | assay | conditions | measurement | value
O=C(O[C@@H]1Cc2c(O)cc(O)cc2O[C@@H]1c1ccc(O)c(O)c1)c1cc(O)c(O)c(O)c1 | rep main protease | enzyme activity, inhibitor | with preincubation | pIC50 | > 5.00
Cc1c(O)cccc1C(=O)N[C@@H](CSc1ccccc1)[C@H](O)CN1C[C@H]2CCCC[C@H]2C[C@H]1C(=O)NC(C)(C)C | rep main protease | enzyme activity, inhibitor |  | pIC50 | 4.54
N#Cc1ccc(N2CCC(c3ccc(C(=O)O)cc3)=N2)cc1Cl | rep methyltransferase | enzyme activity, inhibitor |  | pIC50 | 4.27
O=C(N1CCC2(CC1)C[C@H](CN1CCCCS1(=O)=O)CCO2)C1(c2ccccc2)CCCC1 | Replicase polyprotein 1ab, helicase (rep, Severe acute respiratory syndrome coronavirus 2, UniProt P0DTD1) | ATPase activity, inhibitor |  | pIC50 | < 4.00
CCC1CC(c2ccc(C(=O)O)cc2)=NN1c1ccc(C#N)c(Cl)c1 (stereo not shown) | rep methyltransferase | enzyme activity, inhibitor |  | pIC50 | 6.38
C[C@@H]1CCO[C@H]2Cn3cc(C(=O)NCc4ccc(F)cc4F)c(=O)c(O)c3C(=O)N12 | rep main protease | enzyme activity, inhibitor |  | pIC50 | 4.31
COc1ccc(OC)c(C(O)C(C)N)c1 (stereo not shown) | Alpha-1A adrenergic receptor (ADRA1A, Homo sapiens, UniProt P35348) | protein level, degrader, western blot |  | DC50 | 17.4 µM
CC1(C)O[C@@H]2C[C@H]3[C@@H]4C[C@H](F)C5=CC(=O)C=C[C@]5(C)[C@@]4(F)[C@@H](O)C[C@]3(C)[C@]2(C(=O)CO)O1 | rep main protease | enzyme activity, inhibitor |  | pIC50 | 4.16
O=C(O)c1cc(O)c(O)c(O)c1 | rep main protease | enzyme activity, inhibitor | with preincubation | pIC50 | > 5.00
CCC(Sc1nnc2c(n1)[nH]c1ccccc12)C(=O)N1c2ccccc2Sc2ccccc21 (stereo not shown) | rep methyltransferase | enzyme activity, inhibitor |  | pIC50 | < 4.00
